In article PMC13424379 (Fundamental Research, 2024):

Legend:
[1] = system: Tg (fli1a: EGFP) zebrafish; test: Zebrafish vascular injury model; assay type: in vivo; conditions: for dose relation of the ameliorative effect on vascular injury: different concentrations, PTK787 model
How it was run: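 Tg(fli1a:EGFP) embryos at 24 hpf were dechorionated with 1 mg·mL⁻¹ protease E and placed 10 per well, 3 wells per group, in fish water (NaCl/KCl/CaCl2/MgSO4). Groups were vehicle (0.1% DMSO), 0.2 µg·mL⁻¹ PTK787, PTK787 plus 0.2 mg·mL⁻¹ aspirin, and PTK787 plus test compound. Exposure lasted 24 h at 28.5 °C on a 14/10 h light/dark cycle. ISV development was observed and ISV length measured.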

T1R2 = biological target: T1, T1R2 (Homo sapiens, UniProt Q8TE23); test: T1R2-HEMT biosensor interaction, dissociation constant; assay type: binding
T1 sequence (Q8TE23 20-839): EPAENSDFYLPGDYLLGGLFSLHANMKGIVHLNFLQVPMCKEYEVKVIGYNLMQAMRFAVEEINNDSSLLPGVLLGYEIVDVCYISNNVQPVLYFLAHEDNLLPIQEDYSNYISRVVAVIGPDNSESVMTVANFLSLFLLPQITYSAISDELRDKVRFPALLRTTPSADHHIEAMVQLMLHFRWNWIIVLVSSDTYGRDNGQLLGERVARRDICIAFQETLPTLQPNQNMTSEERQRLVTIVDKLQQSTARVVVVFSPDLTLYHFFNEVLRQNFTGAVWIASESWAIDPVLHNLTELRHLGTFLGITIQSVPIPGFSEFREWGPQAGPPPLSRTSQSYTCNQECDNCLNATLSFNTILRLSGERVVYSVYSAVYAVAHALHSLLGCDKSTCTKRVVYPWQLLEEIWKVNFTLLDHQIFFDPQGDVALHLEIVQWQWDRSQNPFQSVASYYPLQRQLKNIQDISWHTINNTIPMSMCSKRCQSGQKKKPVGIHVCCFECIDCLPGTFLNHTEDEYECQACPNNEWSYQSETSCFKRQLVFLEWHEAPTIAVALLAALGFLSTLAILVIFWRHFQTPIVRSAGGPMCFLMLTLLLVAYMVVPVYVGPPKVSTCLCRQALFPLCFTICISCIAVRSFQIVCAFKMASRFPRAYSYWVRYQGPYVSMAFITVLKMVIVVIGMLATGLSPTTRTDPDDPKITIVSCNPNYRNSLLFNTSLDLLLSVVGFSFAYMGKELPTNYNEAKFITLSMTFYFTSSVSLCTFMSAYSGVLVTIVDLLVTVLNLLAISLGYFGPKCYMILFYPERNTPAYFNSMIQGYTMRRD
How it was run: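 Recombinant T1R2 and T1R3 proteins (100 μg·mL⁻¹) were immobilised on an AlGaAs/GaAs HEMT chip at 4 °C. Test compounds in 0.5% DMSO were applied at eleven concentrations from 0.1 pmol·L⁻¹ to 1 mmol·L⁻¹. KD was derived by a linear fit of [C]/ΔI against [C], where ΔI is the current change and ΔImax the saturated current change.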

T1R3 = biological target: T2, T1R3 (Homo sapiens, UniProt Q7RTX0); test: T1R3-HEMT biosensor interaction, dissociation constant; assay type: binding
T2 sequence (Q7RTX0 21-852): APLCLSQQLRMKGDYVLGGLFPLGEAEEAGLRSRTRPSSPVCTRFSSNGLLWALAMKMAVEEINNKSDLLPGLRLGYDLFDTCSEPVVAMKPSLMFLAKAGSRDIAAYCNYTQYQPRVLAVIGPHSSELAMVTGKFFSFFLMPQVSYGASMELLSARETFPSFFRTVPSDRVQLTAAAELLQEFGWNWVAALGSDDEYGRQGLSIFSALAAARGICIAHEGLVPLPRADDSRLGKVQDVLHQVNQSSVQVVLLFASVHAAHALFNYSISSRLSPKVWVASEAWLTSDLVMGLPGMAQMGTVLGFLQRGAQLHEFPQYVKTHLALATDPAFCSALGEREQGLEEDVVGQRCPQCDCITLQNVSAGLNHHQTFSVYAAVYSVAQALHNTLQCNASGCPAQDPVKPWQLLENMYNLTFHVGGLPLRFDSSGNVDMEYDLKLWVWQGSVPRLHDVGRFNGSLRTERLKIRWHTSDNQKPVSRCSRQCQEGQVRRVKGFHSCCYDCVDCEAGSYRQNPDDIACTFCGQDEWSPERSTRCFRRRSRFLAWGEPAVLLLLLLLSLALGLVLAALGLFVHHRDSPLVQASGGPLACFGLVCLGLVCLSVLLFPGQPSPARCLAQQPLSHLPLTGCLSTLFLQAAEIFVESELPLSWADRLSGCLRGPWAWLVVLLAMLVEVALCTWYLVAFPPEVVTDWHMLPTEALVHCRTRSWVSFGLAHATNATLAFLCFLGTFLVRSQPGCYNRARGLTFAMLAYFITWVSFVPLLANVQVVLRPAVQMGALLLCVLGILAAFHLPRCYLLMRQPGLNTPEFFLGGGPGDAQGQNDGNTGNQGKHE

Tg (mpx: EGFP) zebrafish = test: Zebrafish immunocompromised model; assay type: in vivo; conditions: for immune enhancement (number of neutrophils): compared to the model group
[2] = 25 µM·L^−1, with 0.2 µg·mL^−1 PTK787, compared with the model group

Row | Compound | dose relation of the ameliorative effect on vascular injury [1] | Kd (T1R2) [pM] | Kd (T1R3) [pM] | effect on ISVs [1, 2] | also measured
1 | Clc1ccc(Nc2nnc(Cc3ccncc3)c3ccccc23)cc1 [PTK787, Vatalanib (PTK787) 2HCl, reference compound] | – | – | – | – | total length of ISVs ([1]; 0.2 µg·mL^−1, compared with the control group, 24 h exposure): significantly reduce; teratogenicity ([1]; 0.2 µg·mL^−1, zebrafish embryos): not teratogenic
2 | C=C1CCC[C@]2(C)C=C3OC(=O)C(C)=C3C[C@@H]12 [atractylenolide I] | dose-dependent effects | 1060 | 88.2 | – | effect on ISVs ([1]; 50 µM·L^−1, with 0.2 µg·mL^−1 PTK787, compared with the model group): significantly promote ISVs
3 | COc1ccc(-c2coc3cc(O)ccc3c2=O)cc1O [calycosin] | stronger at a low dose | 1.7 | 641 | significantly promote ISVs | immune enhancement (number of neutrophils) (Tg (mpx: EGFP) zebrafish; 50 µM·L^−1, with 100 µg·mL^−1 vinorelbine): immune-enhancing effect
4 | C[C@@H]1CC[C@@]2(OC1)O[C@H]1C[C@H]3[C@@H]4CC=C5C[C@@H](O)C[C@@H](O)[C@]5(C)[C@H]4CC[C@]3(C)[C@H]1[C@@H]2C [ruscogenin] | stronger at medium and high doses | 52500 | 217 | significantly promote ISVs | immune enhancement (number of neutrophils) (Tg (mpx: EGFP) zebrafish; 100 µM·L^−1, with 100 µg·mL^−1 vinorelbine): immune-enhancing effect
5 | CCC1=C[C@@H]2CN(C1)Cc1c([nH]c3ccccc13)[C@@](C(=O)OC)(c1cc3c(cc1OC)N(C)[C@H]1[C@@](O)(C(=O)OC)[C@H](OC(C)=O)[C@]4(CC)C=CCN5CC[C@]31[C@@H]54)C2 [vinorelbine, Vinorelbine, reference compound] | – | – | – | – | number of neutrophils in the zebrafish tail (Tg (mpx: EGFP) zebrafish; 100 µg·mL^−1, model construction): significantly reduced
